Experimental data from ChEMBL document CHEMBL5143609, “Enigmazole C: A Cytotoxic Macrocyclic Lactone and Its Ring-Opened Derivatives from a New Species of Homophymia Sponge” (2022).

Assays:
Assay type in all cases: functional
Conditions in all cases: for CC50: read-out: LC50 (the source's name)
A549 = experiment: Cytotoxicity against human A549 cells
Outline: (§1)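 Cell-growth inhibition was tested in human tumor lines: A-549 lung carcinoma, HT-29 colorectal carcinoma, MDA-MB-231 breast adenocarcinoma and PSN-1 pancreatic adenocarcinoma. GI50 is the concentration giving 50% inhibition of cell growth, calculated by a literature procedure. TGI and LC50 endpoints were also reported.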

HT-29 = experiment: Cytotoxicity against human HT-29 cells; outline: as §1
MDA-MB-231 = experiment: Cytotoxicity against human MDA-MB-231 cells; outline: as §1
PSN1 = experiment: Cytotoxicity against human PSN1 cells; outline: as §1

C=C(C[C@@H](C)C[C@@H]1CC(=O)C=C(/C=C/CC[C@H](C)C(=O)O)O1)C[C@H](O)c1coc(/C=C(/C)[C@@H](C)OC)n1
GI50 (A549): 1.4 µM | TGI (A549): > 19 µM | CC50 (A549): > 19 µM | GI50 (HT-29): 1 µM | TGI (HT-29): 3.7 µM | CC50 (HT-29): > 19 µM | GI50 (MDA-MB-231): 4.1 µM | TGI (MDA-MB-231): > 19 µM | CC50 (MDA-MB-231): > 19 µM | GI50 (PSN1): 1.1 µM | TGI (PSN1): > 19 µM | CC50 (PSN1): > 19 µM

C=C1CC(C)CC2CC(=O)C=C(C[C@H](O)CC[C@H](C)C(=O)OC(c3coc(/C=C(/C)C(C)OC)n3)C1)O2 (some centres undefined)
GI50 (A549): 9.9 µM | TGI (A549): > 19 µM | CC50 (A549): > 19 µM | GI50 (HT-29): 18 µM | TGI (HT-29): > 19 µM | CC50 (HT-29): > 19 µM | GI50 (MDA-MB-231): > 19 µM | TGI (MDA-MB-231): > 19 µM | CC50 (MDA-MB-231): > 19 µM | GI50 (PSN1): 8.7 µM | TGI (PSN1): > 19 µM | CC50 (PSN1): > 19 µM
